Results reported in ChEMBL document CHEMBL2010740, “Synthesis and evaluation of 2-amido-3-carboxamide thiophene CB₂ receptor agonists for pain management” (Bioorg Med Chem Lett, 2012).

Assays:
Format in all cases: cell-based
Cannabinoid receptor 1 [1] = biological target: Cannabinoid receptor 1 (Homo sapiens, UniProt P21554); experiment: Displacement of [3H]CP-55940 from human recombinant CB1 receptor expressed in CHO cells after 90 mins
Summary of the method: (§1)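 Competitive binding: [³H]CP-55,940 displaced from membranes of HEK 293 cells stably transfected with human or rat CB₂, or CHO cells stably transfected with human or rat CB₁. Reported as pKi. Determinations >2 (duplicate of duplicate).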

Cannabinoid receptor 1 [2] = biological target: Cannabinoid receptor 1 (Rattus norvegicus, UniProt P20272); experiment: Displacement of [3H]CP-55940 from rat recombinant CB1 receptor expressed in CHO cells after 90 mins; summary of the method: as §1
Cannabinoid receptor 2 [3] = biological target: T1, Cannabinoid receptor 2 (Rattus norvegicus, UniProt Q9QZN9); experiment: Displacement of [3H]CP-55940 from rat recombinant CB2 receptor expressed in HEK293 cells after 90 mins; summary of the method: as §1
T1 sequence (Q9QZN9 whole entry): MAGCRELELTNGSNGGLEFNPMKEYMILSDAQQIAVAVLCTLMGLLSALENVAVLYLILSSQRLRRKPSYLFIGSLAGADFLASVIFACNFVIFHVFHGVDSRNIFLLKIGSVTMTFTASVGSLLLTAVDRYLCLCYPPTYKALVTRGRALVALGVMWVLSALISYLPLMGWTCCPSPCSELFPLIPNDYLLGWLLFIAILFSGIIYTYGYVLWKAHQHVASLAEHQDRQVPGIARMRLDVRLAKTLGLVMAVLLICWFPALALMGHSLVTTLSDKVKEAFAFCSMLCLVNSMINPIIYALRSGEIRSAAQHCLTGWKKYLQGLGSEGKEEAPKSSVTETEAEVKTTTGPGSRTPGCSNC

Cannabinoid receptor 2 [4] = biological target: Cannabinoid receptor 2 (Homo sapiens, UniProt P34972); experiment: Displacement of [3H]CP-55940 from human recombinant CB2 receptor expressed in HEK293 cells after 90 mins; summary of the method: as §1
Cannabinoid receptor 2 (Homo sapiens, UniProt P34972), sequence (P34972 whole entry): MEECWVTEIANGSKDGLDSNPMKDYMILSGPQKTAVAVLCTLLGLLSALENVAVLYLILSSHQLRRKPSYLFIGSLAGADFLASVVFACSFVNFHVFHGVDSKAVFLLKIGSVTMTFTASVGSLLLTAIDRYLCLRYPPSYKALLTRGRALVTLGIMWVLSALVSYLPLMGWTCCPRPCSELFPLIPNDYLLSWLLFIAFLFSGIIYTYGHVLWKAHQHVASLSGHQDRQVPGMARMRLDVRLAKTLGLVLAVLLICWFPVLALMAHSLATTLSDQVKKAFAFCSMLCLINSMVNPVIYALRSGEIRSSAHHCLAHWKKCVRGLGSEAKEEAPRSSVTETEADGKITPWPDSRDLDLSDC

Cannabinoid receptor 1 (Rattus norvegicus, UniProt P20272), sequence (P20272 whole entry): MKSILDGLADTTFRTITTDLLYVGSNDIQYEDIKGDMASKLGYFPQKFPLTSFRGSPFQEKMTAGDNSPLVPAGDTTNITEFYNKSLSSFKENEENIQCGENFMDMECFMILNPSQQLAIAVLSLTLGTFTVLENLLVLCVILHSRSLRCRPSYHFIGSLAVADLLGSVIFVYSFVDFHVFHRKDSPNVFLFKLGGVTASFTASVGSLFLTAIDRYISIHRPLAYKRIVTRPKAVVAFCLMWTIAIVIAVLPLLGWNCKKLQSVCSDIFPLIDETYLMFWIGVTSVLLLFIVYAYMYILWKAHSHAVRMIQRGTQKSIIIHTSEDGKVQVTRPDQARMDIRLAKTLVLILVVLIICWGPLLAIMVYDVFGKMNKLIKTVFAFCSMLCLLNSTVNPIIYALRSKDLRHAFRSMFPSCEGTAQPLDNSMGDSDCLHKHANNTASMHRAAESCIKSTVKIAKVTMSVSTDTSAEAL
Cannabinoid receptor 1 (Homo sapiens, UniProt P21554), sequence (P21554 whole entry): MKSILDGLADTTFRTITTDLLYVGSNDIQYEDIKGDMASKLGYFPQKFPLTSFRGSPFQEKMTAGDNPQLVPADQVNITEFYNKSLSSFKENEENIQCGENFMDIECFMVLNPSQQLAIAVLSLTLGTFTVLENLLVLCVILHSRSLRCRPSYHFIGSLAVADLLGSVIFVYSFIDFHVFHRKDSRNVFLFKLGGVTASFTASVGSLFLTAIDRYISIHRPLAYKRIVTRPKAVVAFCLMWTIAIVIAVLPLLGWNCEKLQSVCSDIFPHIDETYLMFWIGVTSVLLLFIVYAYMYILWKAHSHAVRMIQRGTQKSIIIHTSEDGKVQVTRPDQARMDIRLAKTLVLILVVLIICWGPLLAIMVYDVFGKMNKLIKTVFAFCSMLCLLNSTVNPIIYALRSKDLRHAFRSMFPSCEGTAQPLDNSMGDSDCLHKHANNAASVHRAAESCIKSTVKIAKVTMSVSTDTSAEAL

`O=C(c1c(NC(=O)C23CC4CC(CC2C4)C3)sc2c1CCOC2)N1CCOCC1` was tested, and the Ki (Cannabinoid receptor 1 [1]) was greater than 10 µM, the Ki (Cannabinoid receptor 1 [2]) was greater than 10 µM and the Ki (Cannabinoid receptor 2 [3]) was greater than 10 µM. It also gave a Ki (Cannabinoid receptor 2 [4]) of 0.0912 µM.
